From PubChem
FXN GAA850 act – increases GAA850 frataxin promoter reporter activity. HEK293 lucGAA850 FXN promoter luciferase reporter, 24 h; percent of 10 µM SAHA response. AID 540364. 0.56% of 360,000 active. activation, % at 6 µM;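 active = activation above the average of all compounds screened plus 3 SD, cutoff fixed separately per campaign, cut at about 7.5% in these data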
AHR act – human AHR activation. P35869. AHR-responsive luciferase reporter cells, luminescence. activation, % at 5 µM. 2.5% of 320,000 active. AID 2796; in the data active = activation above about 47%
Target sequence (P35869 whole entry, looked up): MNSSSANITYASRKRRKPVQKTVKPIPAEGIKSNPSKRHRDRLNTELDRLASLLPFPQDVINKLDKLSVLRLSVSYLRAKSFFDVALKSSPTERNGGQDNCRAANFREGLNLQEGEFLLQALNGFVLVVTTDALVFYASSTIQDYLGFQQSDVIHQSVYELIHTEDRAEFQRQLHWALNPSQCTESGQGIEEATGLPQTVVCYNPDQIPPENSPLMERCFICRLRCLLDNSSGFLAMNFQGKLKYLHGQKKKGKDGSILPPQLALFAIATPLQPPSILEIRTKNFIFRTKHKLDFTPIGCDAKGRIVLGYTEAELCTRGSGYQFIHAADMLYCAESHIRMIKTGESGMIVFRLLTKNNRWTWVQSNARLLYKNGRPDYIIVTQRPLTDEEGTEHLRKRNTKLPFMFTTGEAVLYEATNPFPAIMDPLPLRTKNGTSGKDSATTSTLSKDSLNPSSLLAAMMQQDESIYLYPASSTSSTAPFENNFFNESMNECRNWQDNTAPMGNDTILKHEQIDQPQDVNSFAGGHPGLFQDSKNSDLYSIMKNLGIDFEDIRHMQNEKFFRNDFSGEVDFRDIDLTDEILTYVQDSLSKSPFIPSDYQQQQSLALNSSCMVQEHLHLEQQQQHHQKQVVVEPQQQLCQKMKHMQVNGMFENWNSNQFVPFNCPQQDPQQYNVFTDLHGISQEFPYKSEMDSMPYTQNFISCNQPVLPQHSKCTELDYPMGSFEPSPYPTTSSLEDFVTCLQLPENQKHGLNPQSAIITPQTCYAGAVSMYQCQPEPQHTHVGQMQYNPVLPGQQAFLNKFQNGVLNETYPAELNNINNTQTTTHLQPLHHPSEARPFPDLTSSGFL
SR-BI HDL uptake – inhibitors of mouse SR-BI mediated HDL lipid uptake | Q61009 | ldlA[mSR-BI] CHO cells, DiI-HDL uptake fluorescence, 3 h | inhibition, % at 12.5 µM | 0.96% of 320,000 active | AID 488896;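 active = mean replicate inhibition of at least 70% and a set share of replicates each scoring 70 or more; inconclusive = meets just one of the two criteria; inactive = fails both criteria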
HIF act – HIF pathway transcriptional activation; activation, % at 7.5 µM (by protocol); U2OS HRE-luciferase reporter, luminescence; normalized: DMSO 0%, desferrioxamine 100%; AID 1910; 0.32% of 300,000 active;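 active = mean activation of at least 10% of the iron chelator positive control signal, with at least half of replicates also reaching 10%; inconclusive = mean and replicate majority disagree about reaching 10%; inactive = mean and most replicates under 10%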
ABCB6 inh 2 – human ABCB6 transporter inhibition. Q9NP58. K562-ABCB6 porphyrin accumulation, flow cytometry, 1 h; stronger effect = lower value. 0.19% of 360,000 active. fluorescence ratio to DMSO, % at 10 µM. AID 602162;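 active = fluorescence ratio to DMSO below 75%, the collection mean minus 3 SD; inconclusive = too few cells collected in the well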;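 note: signal is porphyrin accumulated inside mitochondria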
SR-BI DiI-HDL act – activators of SR-BI mediated HDL lipid uptake; CHO ldlA[mSR-BI] cells, DiI-HDL uptake fluorescence, 3 h; 100 = double the neutral-control signal; activation, % at 12.5 µM; 0.096% of 320,000 active;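 active = mean replicate activation of at least 60% and every replicate at or above 60%; inconclusive = mean or all-replicate condition met, but not both; inactive = mean below 60% and not all replicates reaching 60%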
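Assay system: LDL receptor-deficient CHO ldlA cells overexpressing murine SR-BI / Medium: BSA-supplemented, HEPES-buffered Ham's F12, pH 7.4 / Probe or stimulus: DiI-labelled HDL at 10 µg/mL final / Timing: compound with DiI-HDL co-incubation, 3 h at 37 °C / Technique: bottom-read cell fluorescence after medium removal, ex 550/em 595 nm / Measure: HDL uptake via cellular fluorescence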
Each line names hits and unclear results; the compound was inactive in the other large screens. A selection: hits, their analogues and other compounds. The true share with any hit is near 3.9%.

CCCc1cc(=O)n2[nH]c(-c3ccc(C)cc3)cc2n1	AHR act 68.7
Cc1ccc(SC(C)C(=O)NCC(C)C)cc1 (centres undefined)	none
O=c1[nH]c2ccccc2n2cnnc12	none
COC(=O)C1=C(C)NC(=O)NC1c1ccc([N+](=O)[O-])o1 (centres undefined)	none
COc1ccc(CN(Cc2nc3ccccc3c(=O)[nH]2)C(=O)NC2CCCCC2)cc1	none
COc1ccc(CC(NC(C)=O)C(=O)NC2CCN(C(=O)c3ccncc3)CC2)cc1OC (centres undefined)	none
C=CCN(c1ccccc1)S(=O)(=O)c1cccc(C(=O)Nc2ccc(N3CCOCC3)cc2)c1	SR-BI HDL uptake 80.2 (no result: AHR act, HIF act)
O=C(NC1CC1)C1=C[C@@H](c2c[nH]c3ccccc23)C[C@@H](OCCCCO)O1	AHR act 65
CNC(=O)COC(=O)/C=C/c1cn(-c2ccccc2)nc1-c1ccc2c(c1)OCCO2	none
COc1cccc(-c2cc(C(=O)Nc3nc4ccccc4s3)c3ccccc3n2)c1	SR-BI HDL uptake 88
COc1ccccc1-n1c(SCC(=O)Nc2cc(C)on2)nc2c([nH]c3ccccc32)c1=O	AHR act 67.6
CCOc1ccccc1NC(=O)c1cc(-c2ccccn2)nc2ccccc12	AHR act 71, SR-BI HDL uptake 75 (no result: HIF act)
O=C(Nc1ccccc1N1CCCCC1)c1ccc(-c2cccc(Cl)c2)o1	none
COCCCNc1nc(N)c([N+](=O)[O-])c(Nc2ccccc2OC)n1	AHR act 56
CCC(C)(C)c1ccc2c(c1)C(=O)c1ccccc1C2=O	AHR act 72
CCN(CC)C(=O)c1sc2nc(N3CCOCC3)c3c(c2c1N)CCCC3	none
COc1cc(O)cc2c1[C@@H]1Oc3c(ccc(O)c3CC=C(C)C)[C@@H]1CO2	SR-BI HDL uptake 85
Cc1ccc(NC(=O)c2ccc(F)cc2)cc1S(=O)(=O)N1CCCCCC1	none
COc1ccc(-c2noc(-c3ccc(Br)o3)n2)cc1OC	none
CC(=O)Oc1cc2c(cc1Cl)C(c1cccs1)CC1(CC(C)(C)NC(=S)N1)O2 (centres undefined)	SR-BI HDL uptake 75
Cc1cc(C)nc(NC(=O)/C=C/c2ccccc2Cl)n1	none
CC1=NN(C(N)=S)C(=O)C1N=Nc1ccccc1 (centres undefined)	AHR act 70.2
C/C(=N\Nc1ncc(Cl)cc1Cl)c1ccc(C#N)cc1	none
O=C(c1ccccc1)c1cccn1CC(=O)N1CCCCCC1	none
C[n+]1c2n(c3ccccc31)N=C(c1ccc(-c3ccccc3)cc1)CS2	AHR act 53.3
CCN1C(=O)C(CC(=O)Nc2ccccc2)S/C1=N\c1ccccn1 (centres undefined)	SR-BI HDL uptake 78.0
O=C(NC1CC1)C1=C[C@H](c2c[nH]c3ccccc23)C[C@H](OCCCCO)O1	AHR act 72
CC(=O)NC(Cc1ccccc1C)C(=O)NC1CCN(C(=O)NCc2ccccc2)CC1 (centres undefined)	none (no result: AHR act, SR-BI HDL uptake, SR-BI DiI-HDL act)
c1ccc(-c2ccccc2OCCCN2CCOCC2)cc1	none
CCN1CCN(c2cc(-c3ccccc3)nc3cc(-c4cccc(F)c4)nn23)CC1	none
COc1cccc(CNCCc2c[nH]c3ccccc23)c1OCc1ccc(F)cc1	none
Cc1ccc(-c2nc(Nc3ccc(N4CCOCC4)cc3)c3ccccc3n2)cc1	AHR act 70
Cc1ccc2nc(-c3ccccn3)c(Nc3ccccc3C)n2c1	HIF act 22 (no result: SR-BI HDL uptake, SR-BI DiI-HDL act)
CCN(CC)CCOc1ccc2c(c1)C(=NO)c1cc(OCCN(CC)CC)ccc1-2	HIF act 62
Cc1nc2sc(C(c3ccc(Cl)cc3)N3CCN(C(=O)c4ccco4)CC3)c(O)n2n1 (centres undefined)	none (no result: HIF act)
Cc1sc(=NC(=O)c2ccco2)n(C)c1-c1ccccc1	none
Cc1ccc(S(=O)(=O)N2C[C@H]3C(=O)C[C@@H](c4ccccc4)N(S(=O)(=O)c4ccccc4[N+](=O)[O-])[C@H]3C[C@H]2c2ccccc2)cc1	none (no result: FXN GAA850 act, AHR act, SR-BI HDL uptake, HIF act, SR-BI DiI-HDL act)
O=S(=O)(c1ccccc1F)N1CCN(CCc2ccccc2)CC1	none
COc1ccc(C2=NN(C(C#N)c3ccc(OC)cc3)C(c3ccccc3)C2)cc1 (centres undefined)	AHR act 54.1
O=C(CCS(=O)(=O)c1ccccc1)Nc1nc2c(s1)COc1ccccc1-2	AHR act 63
O=C(CSc1nnc(-c2ccc3c(c2)OCO3)o1)Nc1ncc(Cl)cc1Cl	AHR act 133
COc1ccc2c(-c3cccnc3)cc(=O)[nH]c2c1	AHR act 77.5
COc1ccccc1C(=O)NNC(=O)c1ccc(Br)o1	AHR act 55.2
N#CCCN(CC(=O)O)S(=O)(=O)c1ccccc1	none
O=C(NC(=S)Nc1ccccc1N1CCOCC1)c1ccc(Br)cc1	AHR act 55
Cc1cc(C(=O)O)oc(=O)c1	HIF act 219
COc1ccc(C(=O)NCc2ccc(S(N)(=O)=O)cc2)cc1[N+](=O)[O-]	none
CC12CCCC[C@@H]1CCC1C2CCC2(C)C1CC[C@@]2(O)CNCCO (some centres undefined)	none
CC(=O)Oc1ccccc1N(C(C)=O)S(=O)(=O)c1ccc2ccccc2c1	none
CC(SC1=NCCN1S(=O)(=O)c1ccccc1)c1ccccc1 (centres undefined)	none
COc1ccccc1C(=O)NC(=S)Nc1ccc(N2CCCC2)cc1	AHR act 85
COc1ccc(CNC(=O)COc2cc3c(c4oc(=O)cc(C)c24)CCC(C)(C)O3)cc1	none
CN(C)S(=O)(=O)c1cccc(NC(=O)CNCC2CCCCC2)c1	none
Cc1cc(S(=O)(=O)NC[C@H]2O[C@@H](n3cnc4c(N)ncnc43)[C@H](O)[C@@H]2O)c(C)s1	none (no result: HIF act)
COc1ccc(NC(=O)COC(=O)CCSc2ccccc2)cc1OC	none (no result: HIF act)
CCN(C(=O)c1ccco1)c1nc(CC(=O)Nc2ccc(Cl)cc2)cs1	AHR act 78
Cc1ccc(-c2nc(Nc3cccc(O)c3)c3ccccc3n2)cc1	none
O=c1[nH]c(=O)n(Cc2ccco2)c2c1C(C(F)(F)F)(C(F)(F)F)N=C(c1ccc(F)cc1)N2	none
C=CCOC(=O)c1cn(CC)c2nc(C)ccc2c1=O	none
Cc1cccc(NC(=O)CNC(=O)c2cn(Cc3ccccc3)nc2-c2cccnc2)c1C	none (no result: HIF act, SR-BI DiI-HDL act)
COc1cc(/C=N/NC(=O)c2nonc2C)ccc1O	none
CC(C)C(=O)NC(c1cccc([N+](=O)[O-])c1)c1ccc2cccnc2c1O (centres undefined)	HIF act 95
Cc1cc(C)cc(NC(=O)c2cccc(NC(=O)c3ccco3)c2)c1	HIF act 53.4
OC(CCN1CCC2CCC(C2)C1)c1ccc(Br)cc1 (centres undefined)	none (no result: AHR act, HIF act)
COc1ccc(CN(C)C(=O)/C=C/c2ccc(S(=O)(=O)N3CCOCC3)cc2)cc1F	none (no result: AHR act, HIF act)
CC(=O)C1=C(C)NC(SCC(=O)c2ccc(Cl)cc2Cl)=C(C#N)C1c1ccco1 (centres undefined)	AHR act 107
CC1=NN(C(N)=S)C(=O)C1N=Nc1cccc([N+](=O)[O-])c1 (centres undefined)	AHR act 63.0
COc1ccc(-c2csc(Nc3ccc(C)cn3)n2)cc1OC	SR-BI HDL uptake 77
